From ChEMBL document CHEMBL1240409, “Design, synthesis and evaluation of (E)-alpha-benzylthio chalcones as novel inhibitors of BCR-ABL kinase” (Bioorg Med Chem, 2010)
pIC50: −log10 of the molar value. Calls of active or inactive are those of the source. The rule behind the calls is not given here.

How the values were obtained:
[1] = Aqueous solubility of the compound
[2] = tested on: K562; experiment: Growth inhibition of human K562 cells expressing p210Bcr/Abl after 96 hrs by trypan blue exclusion assay; assay type: functional, cell-based; conditions: K562, 96 h
Summary of the method: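 K562 cells were kept in RPMI with 10% FBS and penicillin–streptomycin at 37 °C under 5% CO2. Cells were seeded at 1 × 10^5 cells/mL with a range of compound concentrations, using DMSO as the negative control. After 96 h, viability was counted by Trypan blue exclusion and expressed as percent of DMSO control to derive GI50.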

[3] = molecular target: Bcr/Abl fusion protein (Homo sapiens) (UniProt P00519+P11274); experiment: Inhibition of BCR/ABL p210 autophosphorylation in human K562 cells at 0.2 to 10 uM after 2 hrs by Western blot analysis; assay type: cell-based
Bcr/Abl fusion protein (Homo sapiens), sequence (P00519 whole entry, looked up, the tested form may be a part): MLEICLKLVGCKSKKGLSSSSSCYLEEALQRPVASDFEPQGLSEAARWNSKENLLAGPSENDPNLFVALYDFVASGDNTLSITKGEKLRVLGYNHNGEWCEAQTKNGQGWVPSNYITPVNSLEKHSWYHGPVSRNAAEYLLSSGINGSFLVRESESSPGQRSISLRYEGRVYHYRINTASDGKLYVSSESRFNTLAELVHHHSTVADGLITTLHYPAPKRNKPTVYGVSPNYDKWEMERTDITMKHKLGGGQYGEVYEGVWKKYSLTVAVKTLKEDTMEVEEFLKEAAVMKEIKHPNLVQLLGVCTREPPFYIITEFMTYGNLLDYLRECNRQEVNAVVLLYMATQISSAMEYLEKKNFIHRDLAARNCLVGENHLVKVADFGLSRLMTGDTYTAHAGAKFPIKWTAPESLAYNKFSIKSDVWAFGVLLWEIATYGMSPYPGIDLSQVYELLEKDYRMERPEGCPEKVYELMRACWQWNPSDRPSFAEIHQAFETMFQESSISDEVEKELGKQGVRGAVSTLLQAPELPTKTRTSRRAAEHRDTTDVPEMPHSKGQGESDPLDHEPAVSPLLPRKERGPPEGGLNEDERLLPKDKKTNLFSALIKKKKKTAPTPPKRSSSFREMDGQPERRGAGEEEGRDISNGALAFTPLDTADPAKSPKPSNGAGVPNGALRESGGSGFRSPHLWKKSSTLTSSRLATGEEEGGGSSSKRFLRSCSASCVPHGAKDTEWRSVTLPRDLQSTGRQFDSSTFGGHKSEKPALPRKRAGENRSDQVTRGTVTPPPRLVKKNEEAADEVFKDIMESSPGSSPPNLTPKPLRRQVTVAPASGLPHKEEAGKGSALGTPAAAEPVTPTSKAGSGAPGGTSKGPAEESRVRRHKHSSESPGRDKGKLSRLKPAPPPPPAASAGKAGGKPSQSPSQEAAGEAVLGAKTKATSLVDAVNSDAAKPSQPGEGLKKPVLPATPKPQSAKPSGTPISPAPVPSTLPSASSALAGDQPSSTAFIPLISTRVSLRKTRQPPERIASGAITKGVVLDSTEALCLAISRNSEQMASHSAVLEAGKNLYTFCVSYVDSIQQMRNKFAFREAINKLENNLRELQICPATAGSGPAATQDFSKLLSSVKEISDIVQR
Bcr/Abl fusion protein (Homo sapiens), sequence (P11274 whole entry, looked up, the tested form may be a part): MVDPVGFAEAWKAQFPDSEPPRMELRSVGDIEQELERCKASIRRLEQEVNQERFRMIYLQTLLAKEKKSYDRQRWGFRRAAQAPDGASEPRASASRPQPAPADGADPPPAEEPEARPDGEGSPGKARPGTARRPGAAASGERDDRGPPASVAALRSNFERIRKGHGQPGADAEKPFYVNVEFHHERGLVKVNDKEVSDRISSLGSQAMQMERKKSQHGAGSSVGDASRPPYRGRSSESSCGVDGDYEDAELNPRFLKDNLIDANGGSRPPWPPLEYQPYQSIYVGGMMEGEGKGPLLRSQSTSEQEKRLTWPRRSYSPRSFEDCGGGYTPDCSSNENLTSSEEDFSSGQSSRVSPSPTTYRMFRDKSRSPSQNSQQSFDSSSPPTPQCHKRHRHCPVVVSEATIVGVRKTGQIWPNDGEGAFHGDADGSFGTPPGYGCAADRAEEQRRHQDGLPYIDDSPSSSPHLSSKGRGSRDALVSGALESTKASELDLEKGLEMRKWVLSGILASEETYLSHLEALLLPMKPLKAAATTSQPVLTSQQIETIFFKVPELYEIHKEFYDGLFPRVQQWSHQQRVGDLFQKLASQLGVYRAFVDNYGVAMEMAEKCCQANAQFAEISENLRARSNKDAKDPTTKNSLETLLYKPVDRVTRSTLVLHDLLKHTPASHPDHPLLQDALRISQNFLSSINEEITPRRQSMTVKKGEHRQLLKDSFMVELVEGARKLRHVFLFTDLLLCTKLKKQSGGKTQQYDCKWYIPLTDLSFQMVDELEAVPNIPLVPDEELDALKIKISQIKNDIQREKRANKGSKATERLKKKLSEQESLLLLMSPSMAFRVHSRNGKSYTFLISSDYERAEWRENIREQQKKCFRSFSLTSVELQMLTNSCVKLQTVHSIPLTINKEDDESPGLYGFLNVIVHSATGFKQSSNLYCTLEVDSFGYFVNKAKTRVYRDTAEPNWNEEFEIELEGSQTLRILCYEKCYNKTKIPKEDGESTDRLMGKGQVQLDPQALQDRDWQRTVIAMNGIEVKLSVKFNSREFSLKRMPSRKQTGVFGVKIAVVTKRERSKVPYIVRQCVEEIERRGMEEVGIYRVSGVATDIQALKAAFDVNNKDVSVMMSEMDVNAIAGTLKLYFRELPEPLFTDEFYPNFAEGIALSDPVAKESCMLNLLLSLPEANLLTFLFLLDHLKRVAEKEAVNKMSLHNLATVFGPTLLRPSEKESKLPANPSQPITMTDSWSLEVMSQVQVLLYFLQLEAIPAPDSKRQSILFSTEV
Summary of the method: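 Exponentially growing K562 cells were treated for 2 h with rising compound concentrations, diluted from 10 mM DMSO stocks via 1000× DMSO working stocks, or with DMSO vehicle. Lysates were run on 10% SDS–PAGE. Blots were probed sequentially for phospho-BCR-ABL and total BCR-ABL, detected with infrared-dye secondaries, and quantified by densitometry. The phospho signal was normalized to total, with % inhibition relative to vehicle.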

[4] = molecular target: T1, Bcr/Abl fusion protein (Homo sapiens, UniProt P00519); experiment: Inhibition of BCR/ABL p210 autophosphorylation in human K562 cells after 2 hrs by Western blot analysis; assay type: cell-based
T1 sequence (P00519 whole entry, the tested form may be a part): as the sequence (P00519 whole entry, looked up, the tested form may be a part) above
T1 sequence (P11274 whole entry, further chain, the tested form may be a part): as the sequence (P11274 whole entry, looked up, the tested form may be a part) above

[5] = Aqueous solubility of the compound; assay type: physicochemical; conditions: buffer
[6] = tested on: DU-145; experiment: Growth inhibition of human DU145 cells after 96 hrs by trypan blue exclusion assay; assay type: functional; conditions: DU-145, 96 h
[7] = molecular target: Cyclin-dependent kinase 1 (Homo sapiens, UniProt P06493); experiment: Inhibition of GST-tagged recombinant CDK1 after 20 mins by autoradiography
Summary of the method: (§1)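 Kinase reactions were started by adding 1 µg recombinant substrate with unlabelled and 32P-labelled ATP. They ran 20 min at 30 °C and were stopped with 2× Laemmli buffer, then boiled 2 min and resolved on 12% SDS–PAGE. Substrate phosphorylation bands on autoradiograms were quantified by densitometry and plotted against log drug concentration. IC50 came from sigmoidal variable-slope nonlinear regression.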

[8] = molecular target: Receptor tyrosine-protein kinase erbB-2 (Homo sapiens, UniProt P04626); experiment: Inhibition of ErbB2 by immunoprecipitation assay
[9] = molecular target: Proto-oncogene tyrosine-protein kinase Src (Homo sapiens, UniProt P12931); experiment: Inhibition of GST-tagged recombinant Src after 20 mins by autoradiography
Summary of the method: as §1

[10] = molecular target: Tyrosine-protein kinase Lyn (Homo sapiens, UniProt P07948); experiment: Inhibition of GST-tagged recombinant LynB after 20 mins by autoradiography
Tyrosine-protein kinase Lyn, sequence (P07948 whole entry): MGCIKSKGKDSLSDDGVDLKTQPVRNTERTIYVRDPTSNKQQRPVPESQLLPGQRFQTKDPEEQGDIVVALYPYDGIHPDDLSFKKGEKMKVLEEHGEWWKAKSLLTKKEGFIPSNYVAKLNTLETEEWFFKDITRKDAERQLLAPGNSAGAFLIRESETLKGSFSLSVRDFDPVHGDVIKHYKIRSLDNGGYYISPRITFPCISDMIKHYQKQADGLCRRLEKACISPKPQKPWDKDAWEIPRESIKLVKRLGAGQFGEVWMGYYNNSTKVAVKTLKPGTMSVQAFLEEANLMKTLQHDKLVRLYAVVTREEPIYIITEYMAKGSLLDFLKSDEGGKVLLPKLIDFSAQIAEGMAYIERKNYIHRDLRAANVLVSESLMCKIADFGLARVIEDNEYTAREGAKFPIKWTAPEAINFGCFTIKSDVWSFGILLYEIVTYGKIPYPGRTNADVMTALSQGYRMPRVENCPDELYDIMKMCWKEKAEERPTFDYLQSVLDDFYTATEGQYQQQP
Summary of the method: as §1

[11] = molecular target: Epidermal growth factor receptor (Homo sapiens, UniProt P00533); experiment: Inhibition of EGFR by immunoprecipitation assay
Epidermal growth factor receptor, sequence (P00533 whole entry): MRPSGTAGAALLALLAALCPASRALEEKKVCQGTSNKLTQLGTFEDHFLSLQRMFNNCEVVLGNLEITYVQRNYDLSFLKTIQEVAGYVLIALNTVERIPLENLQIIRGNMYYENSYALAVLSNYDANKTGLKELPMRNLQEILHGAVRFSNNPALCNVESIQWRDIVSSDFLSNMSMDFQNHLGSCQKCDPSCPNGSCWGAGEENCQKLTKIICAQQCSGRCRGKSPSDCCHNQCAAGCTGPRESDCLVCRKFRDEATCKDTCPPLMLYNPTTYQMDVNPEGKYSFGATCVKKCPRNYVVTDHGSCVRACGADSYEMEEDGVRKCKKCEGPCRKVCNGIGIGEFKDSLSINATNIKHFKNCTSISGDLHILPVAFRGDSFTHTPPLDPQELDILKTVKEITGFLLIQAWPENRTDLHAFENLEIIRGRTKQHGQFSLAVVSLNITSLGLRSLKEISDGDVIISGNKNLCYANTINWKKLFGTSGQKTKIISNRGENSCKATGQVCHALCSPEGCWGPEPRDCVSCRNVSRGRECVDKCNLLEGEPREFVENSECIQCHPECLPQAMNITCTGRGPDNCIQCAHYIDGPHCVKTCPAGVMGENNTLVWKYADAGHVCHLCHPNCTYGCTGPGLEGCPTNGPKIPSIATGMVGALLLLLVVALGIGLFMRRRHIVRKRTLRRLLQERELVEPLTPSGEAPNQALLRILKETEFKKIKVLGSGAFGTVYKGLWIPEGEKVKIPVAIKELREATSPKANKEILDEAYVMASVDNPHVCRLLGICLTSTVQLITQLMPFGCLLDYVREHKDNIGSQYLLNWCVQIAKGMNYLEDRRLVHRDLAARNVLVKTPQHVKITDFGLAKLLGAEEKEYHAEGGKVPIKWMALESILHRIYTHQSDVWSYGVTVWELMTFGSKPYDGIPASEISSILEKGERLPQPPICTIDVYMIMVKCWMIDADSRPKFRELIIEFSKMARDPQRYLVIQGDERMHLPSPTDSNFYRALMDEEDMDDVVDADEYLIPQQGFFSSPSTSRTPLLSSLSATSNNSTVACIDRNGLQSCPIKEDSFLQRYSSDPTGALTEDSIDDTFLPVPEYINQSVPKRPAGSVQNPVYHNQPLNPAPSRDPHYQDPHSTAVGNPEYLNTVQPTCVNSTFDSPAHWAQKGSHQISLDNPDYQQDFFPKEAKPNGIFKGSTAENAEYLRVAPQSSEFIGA

[12] = molecular target: Serine/threonine-protein kinase PLK1 (Homo sapiens, UniProt P53350); experiment: Inhibition of GST-tagged recombinant PLK1 after 20 mins by autoradiography
Serine/threonine-protein kinase PLK1, sequence (P53350 whole entry): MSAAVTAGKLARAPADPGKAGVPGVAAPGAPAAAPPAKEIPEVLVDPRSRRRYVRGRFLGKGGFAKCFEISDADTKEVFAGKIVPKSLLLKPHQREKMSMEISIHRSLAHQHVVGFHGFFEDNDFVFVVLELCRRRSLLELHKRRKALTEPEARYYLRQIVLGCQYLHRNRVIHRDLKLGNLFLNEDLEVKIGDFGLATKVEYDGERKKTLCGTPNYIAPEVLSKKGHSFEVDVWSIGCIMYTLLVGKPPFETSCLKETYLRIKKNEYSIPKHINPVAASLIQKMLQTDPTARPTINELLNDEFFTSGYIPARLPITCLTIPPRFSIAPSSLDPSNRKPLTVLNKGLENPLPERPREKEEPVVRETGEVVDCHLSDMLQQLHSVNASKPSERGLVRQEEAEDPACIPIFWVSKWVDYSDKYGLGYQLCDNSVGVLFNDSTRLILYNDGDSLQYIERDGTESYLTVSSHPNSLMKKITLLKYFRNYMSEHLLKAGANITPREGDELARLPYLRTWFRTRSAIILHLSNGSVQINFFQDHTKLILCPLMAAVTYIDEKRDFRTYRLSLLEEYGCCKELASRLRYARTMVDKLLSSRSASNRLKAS
Summary of the method: as §1

[13] = molecular target: T1, Bcr/Abl fusion protein; experiment: Inhibition of Bcr-Abl after 20 mins by autoradiography; assay type: protein assay
Summary of the method: as §1

| SMILES | solubility [1] | pIC50 [2] | inhibition [3] | pIC50 [4] | solubility [5] | GI50 [2] | GI50 [6] | pIC50 [7] | pIC50 [8] | pIC50 [9] | pIC50 [10] | pIC50 [11] | pIC50 [12] | pIC50 [13] |
| --- | --- | --- | --- | --- | --- | --- | --- | --- | --- | --- | --- | --- | --- | --- |
| O=C(/C(=C\c1ccc(F)c([N+](=O)[O-])c1)SCc1ccc(F)cc1)c1ccc(C(=O)N2CCN(CCO)CC2)cc1 | > 10000 µg/mL | 6.30 | Active | 6.30 | > 10000 µg/mL | – | – | – | – | – | – | – | – | – |
| O=C(/C(=C\c1ccc(F)c([N+](=O)[O-])c1)SCc1ccc(Br)cc1)c1ccc(C(=O)N2CCN(CCO)CC2)cc1 | > 10000 µg/mL | 6.30 | Active | 6.30 | > 10000 µg/mL | < 250 nM | 750 nM | – | – | – | – | – | – | – |
| COC(=O)c1ccc(C(=O)/C(=C\c2ccc(F)c([N+](=O)[O-])c2)SCc2ccc(Br)cc2)cc1 | – | 6.52 | Active | 6.12 | < 1000 µg/mL | – | – | – | – | – | – | – | – | – |
| O=C(O)c1ccc(C(=O)/C(=C\c2ccc(F)c([N+](=O)[O-])c2)SCc2ccc(Br)cc2)cc1 | – | 6.52 | Active | 6.30 | < 1000 µg/mL | < 1000 nM | 1000 nM | < 4.30 | < 5.00 | 4.88 | 4.77 | < 4.70 | < 4.30 | 6.12 |
| CN1CCN(CCNC(=O)c2ccc(C(=O)/C(=C\c3ccc(F)c([N+](=O)[O-])c3)SCc3ccc(Br)cc3)cc2)CC1 | > 10000 µg/mL | 5.60 | Active | 5.60 | > 10000 µg/mL | 1000 nM | 1000 nM | – | – | – | – | – | – | – |
| O=C(O)c1ccc(C(=O)/C(=C\c2ccc(F)c([N+](=O)[O-])c2)SCc2ccc(C(F)(F)F)cc2)cc1 | – | 6.40 | Active | 6.70 | < 1000 µg/mL | < 1000 nM | 1000 nM | – | – | – | – | – | – | – |
| CCN(CC)CCNC(=O)c1ccc(C(=O)/C(=C\c2ccc(F)c([N+](=O)[O-])c2)SCc2ccc(Br)cc2)cc1 | > 10000 µg/mL | 6.30 | – | 6.30 | > 10000 µg/mL | – | – | – | – | – | – | – | – | – |
